ChEMBL document CHEMBL4017487, “Design and Synthesis of γ- and δ-Lactam M1 Positive Allosteric Modulators (PAMs): Convulsion and Cholinergic Toxicity of an M1-Selective PAM with Weak Agonist Activity” (J Med Chem, 2017)

Experiments:
[1] = Ratio of unbound AUC in rat brain to plasma at 2 mg/kg, po or 0.5 mg/kg, iv administered as single bolus dose; assay type: ADME, organism-based
[2] = biological target: T1, Muscarinic acetylcholine receptor M4 (Homo sapiens, UniProt P08173); assay: Positive allosteric modulation of human muscarinic acetylcholine receptor M4 expressed in CHO cells assessed as increase in acetylcholine-induced cAMP accumulation up to 10 uM after 2 hrs by cAMP-Glo assay; assay type: cell-based
T1 sequence (P08173 whole entry): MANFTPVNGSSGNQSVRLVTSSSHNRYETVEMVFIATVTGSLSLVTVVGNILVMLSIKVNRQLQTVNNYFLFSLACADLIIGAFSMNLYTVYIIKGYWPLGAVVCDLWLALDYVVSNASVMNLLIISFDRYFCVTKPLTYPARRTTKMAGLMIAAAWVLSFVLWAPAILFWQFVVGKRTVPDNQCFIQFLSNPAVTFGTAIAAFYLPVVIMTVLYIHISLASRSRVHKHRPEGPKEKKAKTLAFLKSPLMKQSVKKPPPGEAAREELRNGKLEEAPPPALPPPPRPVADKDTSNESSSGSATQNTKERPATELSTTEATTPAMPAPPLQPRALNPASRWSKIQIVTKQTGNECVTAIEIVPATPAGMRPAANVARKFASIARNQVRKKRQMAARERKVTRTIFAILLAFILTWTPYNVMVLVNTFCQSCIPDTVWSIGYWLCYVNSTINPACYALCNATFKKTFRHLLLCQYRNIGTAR
Procedure, shortened: (§1)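 Recombinant functional human M2–M5 assays, each run in agonist and PAM modes at concentrations up to 10 μM.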

[3] = biological target: T2, Muscarinic acetylcholine receptor M5 (Homo sapiens, UniProt P08912); assay: (§2) Positive allosteric modulation of human muscarinic acetylcholine receptor M5 expressed in CHO cells assessed as increase in acetylcholine-induced calcium mobilization up to 10 uM preincubated for 10 mins followed by acetylcholine addition by Fluo-8-AM dye based FLIPR assay; assay type: cell-based; procedure, shortened: as §1
T2 sequence (P08912 whole entry): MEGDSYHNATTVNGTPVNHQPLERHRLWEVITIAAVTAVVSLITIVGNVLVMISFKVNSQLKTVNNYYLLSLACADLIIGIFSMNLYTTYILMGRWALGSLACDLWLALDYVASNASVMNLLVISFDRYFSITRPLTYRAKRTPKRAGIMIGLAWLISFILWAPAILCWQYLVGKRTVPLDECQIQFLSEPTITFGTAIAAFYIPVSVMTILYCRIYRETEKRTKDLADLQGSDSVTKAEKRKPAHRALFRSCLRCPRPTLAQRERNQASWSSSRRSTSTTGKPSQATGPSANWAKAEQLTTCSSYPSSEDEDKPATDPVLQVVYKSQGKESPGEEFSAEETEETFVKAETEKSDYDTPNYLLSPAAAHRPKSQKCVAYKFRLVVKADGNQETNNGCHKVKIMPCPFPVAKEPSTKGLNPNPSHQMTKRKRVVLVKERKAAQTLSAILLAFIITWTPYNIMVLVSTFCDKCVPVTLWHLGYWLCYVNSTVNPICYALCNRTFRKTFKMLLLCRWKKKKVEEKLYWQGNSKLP

[4] = biological target: T1, Muscarinic acetylcholine receptor M4; assay: Agonist activity at human muscarinic acetylcholine receptor M4 expressed in CHO cells assessed as increase in cAMP accumulation after 2 hrs by cAMP-Glo assay; assay type: cell-based; procedure, shortened: as §1
[5] = Selectivity ratio of EC50 for human muscarinic acetylcholine receptor M4 expressed in CHO cells to EC50 for human muscarinic acetylcholine receptor M1 expressed in CHO cells; assay type: ADME, cell-based
[6] = biological target: T3, Muscarinic acetylcholine receptor M1 (Homo sapiens, UniProt P11229); assay: Activity at human muscarinic acetylcholine receptor M1 expressed in CHO cells by beta-arrestin recruitment assay; assay type: cell-based
T3 sequence (P11229 whole entry): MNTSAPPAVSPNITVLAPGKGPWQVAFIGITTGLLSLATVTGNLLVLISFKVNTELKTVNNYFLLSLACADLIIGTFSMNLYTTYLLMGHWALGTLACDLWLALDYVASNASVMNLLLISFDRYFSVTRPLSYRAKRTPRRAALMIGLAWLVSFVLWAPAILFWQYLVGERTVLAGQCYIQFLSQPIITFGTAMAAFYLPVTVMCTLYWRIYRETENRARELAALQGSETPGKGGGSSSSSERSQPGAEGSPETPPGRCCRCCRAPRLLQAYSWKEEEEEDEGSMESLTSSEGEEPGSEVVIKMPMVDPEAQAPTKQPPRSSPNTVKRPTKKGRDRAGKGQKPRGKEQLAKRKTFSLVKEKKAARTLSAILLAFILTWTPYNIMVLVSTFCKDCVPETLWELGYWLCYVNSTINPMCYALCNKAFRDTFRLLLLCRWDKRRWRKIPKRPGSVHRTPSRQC

[7] = biological target: T3, Muscarinic acetylcholine receptor M1; assay: as §2, with “M1” for “M5”, “by measuring functional co-operativity with acetylcholine” for “up to 10 uM”; assay type: ADME, cell-based
Procedure, shortened: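 In FLIPR calcium-mobilization data, ACh concentration–response curves with and without test compound were fitted with the Black/Leff operational model. α gives the change in receptor affinity for ACh, and β gives the change in efficacy, the functional cooperativity.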

[8] = biological target: T3, Muscarinic acetylcholine receptor M1; assay: Positive allosteric modulation of human muscarinic acetylcholine receptor M1 expressed in CHO cells assessed as increase in acetylcholine-induced beta-arrestin recruitment by measuring functional co-operativity with acetylcholine; assay type: ADME, cell-based
Plasma [9] = assay: Unbound plasma concentration in amphetamine-induced hyperlocomotion C57BL/6 mouse at 1 mg/kg, sc measured after 1 hr by LC-MS/MS analysis; assay type: ADME, organism-based; details: in vivo
Procedure, shortened: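 Satellite group of C57BL/6 mice from the amphetamine-stimulated locomotor study, N = 2/dose at 0.32, 1 and 3.2 mg/kg. Dosed sc as a solution in 10/90 Cremophor/water. Unbound plasma and brain concentrations measured at T = 1 h.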

Plasma [10] = assay: Unbound plasma concentration in scopolamine-induced memory impairment Wistar rat model at 3.2 mg/kg, sc measured after 1.25 hrs by LC-MS/MS analysis; assay type: ADME, organism-based; details: in vivo
Procedure, shortened: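 Rats from a satellite group of the scopolamine (0.32 mg/kg) Morris water maze study, N = 2/dose. Dosed sc as a solution in 20% hydroxypropyl β-cyclodextrin. Compound concentrations measured in plasma only at T = 1.25 h.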

Rattus norvegicus [11] = assay: Unbound Cmax in rat plasma at 15 mg/kg, po administered as single dose; assay type: ADME, organism-based; details: in vivo
Rattus norvegicus [12] = assay: Unbound AUC (0 to 24 hrs) in rat plasma at 15 mg/kg, po administered as single dose; assay type: ADME, organism-based; details: in vivo
Rattus norvegicus [13] = assay: Toxicity in rat assessed as unbound Cmax in plasma required to show convulsions at 45 mg/kg, po administered as single dose; assay type: organism-based; details: in vivo

SMILES: Cc1cc2c(cc1Cc1ccc(-c3cocn3)cc1)C(=O)N([C@H]1CCOC[C@@H]1O)C2
- Kp uu [1]: 0.2
- Activity [2]: Not Active
- Activity [3]: Not Active
- EC50 [4]: > 10 µM
- Ratio EC50 [5]: > 200
- Kb [6]: 8 µM
- log(activity) [7]: 2.3
- log(activity) [8]: 2.9
- Cp(f) (Plasma [9]): 46 nM
- Cp(f) (Plasma [10]): 200 nM
- fCmax (Rattus norvegicus [11]): 1507 nM
- fAUC (Rattus norvegicus [12]): 20.609 µM·h
- fCmax (Rattus norvegicus [13]): 2310 nM
